Screening data (PubChem)
Yeast growth inh – yeast BB579 growth reduction in restrictive medium; 140,000 compounds, 0.51% hits; inhibition, % at 10 µM; S. cerevisiae BB579 growth, OD615, 48 h;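 active = inhibition above a set limit, 3 SD over the mean compound inhibition, cut at about 44% in these data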
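Test system: DeaD yeast strain BB579 / Buffer or medium: restrictive glucose-based CSMM-D medium / Doses: single 10 µM dose / Schedule: 4 h cell preincubation, 48 h compound exposure, 30 °C humidified / Technique: culture absorbance at 615 nm / Controls: amphotericin B positive control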
Phagocyt inh – inhibitors of macrophage phagocytosis | inhibition, % at 5 µM | J774A.1 macrophage IgG-bead phagocytosis, imaging | AID 1029 | 110,000 compounds, 0.07% hits;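 active = inhibition above the mean of the plate negative controls plus 5 SD, cut at about 13% in these data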;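 also: phagocytic index as fraction of beads internalized from green versus red external bead signal; plate controls were DMSO negative control for no effect and cytochalasin-D positive control for full effect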
Yeast life ext – yeast lifespan extension; S. cerevisiae growth with nicotinamide, OD615; deaD strain in restrictive glucose medium; inhibition of the nicotinamide effect, % at 10 µM; 130,000 compounds, 0.68% hits;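 active = inhibition above a set limit, placed 3 SD over the median of all compounds, cut at about 26% in these data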;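 also: 0% = nicotinamide-treated wells and 100% = cells grown without nicotinamide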
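Assay system: engineered S. cerevisiae DeaD replicative-lifespan strain, galactose-grown log-phase cells; medium: restrictive CSMM-D dextrose medium; also added: nicotinamide, 1.5 mM, co-present with compound; schedule: 48 h compound exposure at 30 °C, humidified; detection: absorbance at 615 nm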
RAM inhibit – blocks the yeast RAM network. inhibition, % at 50 µM. 190,000 compounds, 1.8% hits. S. cerevisiae dse1pr::URA3 reporter, 5-FOA growth OD615, 2 d; analog-sensitive cbk1-as2 kinase mutant strain. AID 868;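 active = inhibition above a set limit, 3 SD over mean compound inhibition, cut at about 8.4% in these data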;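 also: 0% = DMSO-only wells with no growth and 100% = 10 µM 1-NA-PP1 full growth; inhibition rescues growth on 5-FOA so higher OD means more RAM inhibition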
RAM efflux-def – RAM network inhibition, efflux-deficient strain; shares compounds with RAM inhibit; S. cerevisiae efflux-deficient reporter strain, 5-FOA growth OD615, 2 days; max inhibition, %; 1,200 tested, under 10 active; AID 1305; call rule not given here;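 also: plate controls were vehicle for no effect and reference inhibitor for full effect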
* marks the source's active call; other numbers are inactive results; x = no result given. A selection: hits, their analogues and other compounds. The true share with any hit is near 2.7%.

SMILES	Yeast growth inh	Phagocyt inh	Yeast life ext	RAM inhibit	RAM efflux-def
CC1=[N+](C)c2c(ccc3cccnc23)C1(C)C	x	x	x	-1.9	x
O=C(Cc1cccs1)NCc1ccc(F)cc1	-14.3	0.7	-8.5	1.8	x
O=C(Nc1ccc(Br)cc1Cl)NC1CC1	x	x	x	2.3	x
COc1ccc2nc(NC(=O)C3CCN(S(=O)(=O)c4cnc[nH]4)CC3)sc2c1	-13.1	-2.7	-7.1	0.3	x
COc1ccc(C(=O)OCC2CC(c3ccccc3)=NO2)cc1OC (configuration not stated)	x	x	x	3.5	x
CCC(=O)NC(=S)Nc1ccc(NC(=S)NC(=O)c2ccccc2)cc1	x	x	x	12.9*	4.3
CC/C(=C\C(=O)c1cccnc1)Nc1ccc(C)c(C)c1	-2.2	-0.5	4.4	2.8	x
Clc1cccc(Cl)c1CSc1nnc(-c2sccc2-n2cccc2)o1	-18.7	x	-8.8	16.6*	3.0
O=C(c1ccco1)N(Cc1ccccc1)c1cccc([N+](=O)[O-])c1	x	x	x	1.2	x
O=C(CCCSc1nnc(SCCCC(=O)c2ccc(F)cc2)s1)c1ccc(F)cc1	-26.6	x	-4.8	14.5*	4.3
O=C(C1=C[C@H](c2csc3ccccc23)C[C@H](OCc2ccc(CO)cc2)O1)N1CCOCC1	x	x	x	14.4*	1.5
CC(C)OCCCNC(=O)C(NS(=O)(=O)c1ccc2c(c1)c(=O)n(C)c(=O)n2C)c1ccccc1 (configuration not stated)	x	x	x	13.4*	2.6
CCOc1ccc(NC(=O)CSc2nnc(-c3ccccc3Cl)n2Cc2ccco2)cc1	-47.7	3.0	-25.4	15.3*	2.4
O=C(O)c1c(Cl)nc2ccccn12	x	x	x	5.6	x
COc1ccc(C(C#N)N2N=C(c3ccccc3)CC2c2ccccc2)cc1OC (configuration not stated)	-12.5	-14.7	-7.8	4.1	x
COc1ccc(NC(=O)c2cn(CCC#N)nc2-c2cc3ccccc3o2)cc1	x	x	x	1.7	x
CCCC[C@@H]1C[C@H]1[C@@H](NC(=O)c1ccccc1)c1ccccc1C(F)(F)F	-36.7	x	2.4	22.1*	2.9
Cc1ccc(CSc2nc3ccccc3c(=O)n2Cc2ccco2)cc1	-27.2	x	x	14.2*	4.4
O=C(CSc1n[nH]c(-c2ccc(S(=O)(=O)N3CCCCC3)cc2)n1)Nc1nccs1	-19.0	-0.2	-16.4	0.8	x
COc1ccc(CNc2nc(S(=O)(=O)c3ccccc3)c(Cl)s2)cc1OC	10.6	-8.2	-4.4	2.2	x
Cc1cccc(OC(=O)c2ccc3nccnc3c2)c1	-15.1	-0.2	-21.5	4.2	x
CC(=O)c1ccc2c(c1)C1C=CCC1C(C(=O)O)N2 (configuration not stated)	x	x	x	4.9	x
COc1cccc(-c2ccc(-c3noc(-c4cccs4)n3)c(OC)n2)c1	-31.2	-1.1	4.2	6.2	x
COc1cc(NS(=O)(=O)c2ccc(Nc3nc(-c4ccccc4)cs3)cc2)nc(OC)n1	-32.9	-11.0	2.7	11.4*	1.8
Cc1ccc(-n2ncc3c(=O)[nH]c(SCC(=O)N4CCCc5ccccc54)nc32)cc1	-47.0	-1.1	3.6	11.7*	2.8
SMILES	Yeast growth inh	Phagocyt inh	Yeast life ext	RAM inhibit	RAM efflux-def
Cc1ccc(C2=NN(Cc3nnc(-c4ccccc4)o3)C(=O)SC2)cc1	-6.5	x	6.2	12.1*	3.0
CCOC(=O)c1cc(C)sc1NC(=O)C(c1ccccc1)c1ccccc1	-27.5	-1.2	15.3	16.1*	5.2
Cc1c(CN2CCC(CO)(Cc3cccc(C(F)(F)F)c3)CC2)c2ccccc2n1C	x	x	x	2.7	x
COc1ccc(C(=O)CN2CCN(S(=O)(=O)c3cccc([N+](=O)[O-])c3)CC2)cc1	2.8	x	9.8	2.6	x
Cc1cc(C)nc(N2N=C(CSc3ccc(Cl)cc3)CC2=O)n1	x	x	x	13.1*	1.1
CCOC(=O)c1cnc(SC)nc1Oc1cccc(NC(=O)c2ccc(C)cc2)c1	-51.6	0.8	4.7	18.3*	4.8
C=CCn1c(COc2ccc3c(c2)CCCC3)nnc1SCC(=O)Nc1cccc(SC)c1	-17.1	x	-8.6	15.4*	4.1
O=C(C1CC1)N(Cc1ccco1)c1nc(-c2ccccc2)cs1	-13.4	-0.9	-15.6	12.1*	3.4
